Test system: MS2 coat protein
Assay: apparent Kd, MS2 coat protein; higher = weaker binding; RNA-MaP array; FMN 200 µM where present
How it was run: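 Designs on Illumina sequencing-chip clusters, transcribed by stalled E. coli RNA polymerase, were exposed to SNAP-549-labelled MS2 coat protein in doubling steps from 0.7 or 1.5 nM up to 3 µM, without and then with constant ligand. The buffer held 100 mM Tris-HCl pH 7.5, 80 mM KCl, 4 mM MgCl2, BSA, DTT, yeast tRNA and Tween-20. Apparent Kd values are medians of filtered per-cluster binding-curve fits to green signal normalised to red-channel RNA signal and control-cluster median Fmax.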

[1] = designed as: OFF switch for flavin mononucleotide, no ligand
[2] = ligand present: flavin mononucleotide, designed as: OFF switch for flavin mononucleotide
[3] = designed as: ON switch for flavin mononucleotide, no ligand
[4] = ligand present: flavin mononucleotide, designed as: ON switch for flavin mononucleotide

Sequence	apparent Kd [1] [nM]	apparent Kd [2] [nM]	apparent Kd [3] [nM]	apparent Kd [4] [nM]
AUACCACGAGGAUAUCGUCUAUAAUACAUGAGGAUCACCCAUGUUAUAUCUGUAAUGUUUCGAGAAGGCGUGUUUU	17.5	14.2	–	–
AUUUUAAUAUAGGAUAUCGAAUUUAUUAAUUAUCGAGAAGGAUAAACAUGAGGAUCACCCAUGUGGUAUCAUGG	210	274	–	–
AGCUAUUACGAAGGAUAUUGUGACAUGAGGAUCACCCAUGUUUUCAUGAUUAAUUGUGAUCACGUCGAGAAGGUUGUACUAACA	–	–	52.4	54.5
AAUUAGUGAGGAUAUACGGGAGGGAGGGAGGGAGGGAGGGAGUAGAAGGCACAUGAGGAUCACCCAUGUAAUUA	15.1	22.7	–	–
GUAGUGCUCAUAGGAUAUCGGGAACAACGUAGACAGGUUGUACAUGAGGAUCACCCAUGUAAAGUCGAGAAGGGUGAUCACGCC	–	–	519	194
CCUUUACAUGAGGAUCACCCAUGUCAGGAUAUCCUGUUGUGUUGUCUCGGGCGACACAUGAGCCAGGAGAAGGGACGAAGGGAA	41.7	68.1	–	–
UUCAUCAAGGAAGGAUAUCUAUAUCCAACAUGAGGAUCACCCAUGUUGAGGAUCACCCAUGUAAAGGAGAAGGUUCAUAUAACU	–	–	58.1	50.7
UAUAUUAUUAUAGGAUAUGGAUAUGAUGCAUAUCCAGAAGGGUGAUUAUAAUAUUUUCUGUACAUGAGGAUCACCCAUGUUUAG	–	–	134	32.5
GGUACCAUCACAGGAUAUGCUUUCCUUUGGGAAGCAGAAGGGUGUAACAUGAGGAUCACCCAUGUGGUGCCAGGGCGUGGGCCC	–	–	212	19.2
UCGGAGUAAGUGAGGAUAUGUGCGCCUUUAAGCGUACAGAAGGCACAUGAGGAUCACCCAUGUGAGGCCUGCCA	18.9	39	–	–
CCAGCAACAUGAGGAUCACCCAUGUAGGAUAUCGCUAUUGUAAUCAUGAAACAUGAUUACAAUAGCGAGAAGGACAUAUGCUAA	9.29	10.2	–	–
GGAUGACAAAGUCAUCCUUAACGAACAUGAGGAUCACCCAUGUAGGAUAUGGUACUCAAAGAGUACCAGAAGGACAUGUGCCUU	34.3	203	–	–
CGAAGUACGUAAGGAUAUACCGUGAGGACAACGGUAGAAGGUACAACAACAUGAGGAUCACCCAUGUGGACCUCUCGGCGUUGU	394	617	–	–
AGUGUCAUCGAGAAGGCCUCAACAUGAGGAUCACCCAUGUUGUUACAUGGGAGGAUAUCGAUGAUACAGCUACGUUUCGUAGCA	–	–	1010	137
UGUUGUAUUACAGGAUAUCUAUUGUAUUUAUUUAGAGAAGGGUAUUCACAUGAGGAUCACCCAUGUAUAUACGAGGAAGUUGUG	–	–	63.9	70.8
GUAGCAUACCGAGGAUAUCUCAAUAAUAAACAAACAUGAGGAUCACCCAUGUGGCGAAAGCCAAGGGAGAAGGCGGAAUGCUAC	–	–	43.1	17.6
GUCAGCUCGCGAGGAUAUACAACACUGCUUCGGCAGUGUAUUAAGAUCACAUGAGGAUCACCCAUGUAGAAGGCACGAGCUGAU	10.4	145	–	–
GACCCAAAUGAGAAGGUGUGUAUAAAUUAUGUACAAGGAUAUCGGUCGAGCGUGUUGACAUGAGGAUCACCCAUGUUGUGGGUU	–	–	139	56.2

Sequence	apparent Kd [1] [nM]	apparent Kd [2] [nM]	apparent Kd [3] [nM]	apparent Kd [4] [nM]
CGGAAACAAGGAUAUACAUGAGGAUCACCCAUGUCGCUAACUGCGCUCUUGUGAUCCGGUAGAAGGUGUGAAUA	29.8	41	–	–
ACAUGAGGAUCACCCAUGUAGAAUGAAGAAGGUAGAUACUUGAGGAUCACCCAUGUACAUGGGACUAAGGAUAUUCUAAUAAUU	–	–	144	105
UUUCAGUCAGGAUAUCGUUAAUUUAAUUGUUUGUUUUAGUUCGAGAAGGGACAUGAGGAUCACCCAUGUAAUUU	33.1	51.3	–	–
AUGGAUAUCACAGGAUAUGCUAAGGAUACCUUAGCAGAAGGGUGAUCCAUCCUAUGGCUGCACAUGAGGAUCACCCAUGUGUCC	–	–	124	11.8
AAUUCACAUGAGGAUCACCCAUGUCAGGAUAUGGUUUCACGUGUUUCGGUGCUUGAGGCCAGAAGGGACAGCUA	67	98.6	–	–
GAGUAGUCAAAAGGAUAUUGAUUAUUGUAGGAUCAAGAAGGUUUUAACAUGAGGAUCACCCAUGUAGGACUAUUCCUGUGUAUC	–	–	16.6	12.2
AUAGGCCUAGGAUAUACAUGAGGAUCACCCAUGUUAACACUUCAAUCAAGUUAAUAUUGUAGAAGGAGGAAUAA	30.4	29.4	–	–
GUCUACCUAGGAUAUACAUGAGGAUCACCCAUGUAAAGUUUCGUAAAAAGAUAAUCGAGUAGAAGGAGGUGGAU	20.3	20.9	–	–
GUGCUCGUGUAAGGAUAUGCAGCCGUUUCGGCUGCAGAAGGUACUAUAAUACAUGAGGAUCACCCAUGUCUCUAUAAUUUGGUG	–	–	148	214
UUUUUGUGAGGAUAUCAGUAGUAAAAAAAUAAAAUUACUACUGAGAAGGCACAUGAGGAUCACCCAUGUUUUUC	38.2	117	–	–
GUCAGCGCGUGAGGAUAUACAACACUGCUUCGGCAGUGUAUUAAGAUCACAUGAGGAUCACCCAUGUAGAAGGCACGAGCUGAU	14	263	–	–
UCAUAAAUUCGAGGAUAUCGGUGAUAAAGAAGACGAGAAGGCGAUUAGAGAGAGAUGGUUAUAGACAUGAGGAUCACCCAUGUU	–	–	33.9	24.1
AACCGCGACCGGCCUGGCACGCCGAGAAGGGUACGUGACCUGCUUUACAUGAGGAUCACCCAUGUACAGGAUAUCGGAUAGCCG	–	7.28	–	–
CGAGGACAUGAGGAUCACCCAUGUAGCUACAAAAUGCAGCGACAGGAUAUCCUCUGGUUCCCAUAGGAGAAGGGUCAAACCUUG	–	–	26.8	47.5
UAGACACUUACAGGAUAUAGGGCAGAGGGUGCCCUAGAAGGGUGAACAUGAGGAUCACCCAUGUAUGUGUCUGAUUAGAAGGCA	–	–	36.2	69.4
GUCAGCUCGUGAGGAUAUACAUCACUGCUUCGGCAGUGUAUUAAGAGUACAUGAGGAUCACCCAUGUAGAAGGCACGAGCUGAU	17.3	19.6	–	–
AACAAUCUAUCUGAGGAUAUCAUGAAAAAAACAUGAGGAUCACCCAUGUGCAGGAAAACUGCAUAUGAGAAGGCAGAUAGAUUGC	–	–	590	26.8
AACAGCUCGUCAGGAUAUAUUAUAUUUAUAUGGAUUAAUGUACAUGAGGAUCACCCAUGUAGUUAGUAGAAGGGACGAGCUGAA	8.4	10.8	–	–
